The source made the active and inactive calls. The rule behind the calls is not given here.
What was measured:
PC-3 [1] = assay: Induction of apoptosis in human PC3 cells assessed as late apoptotic cells at 2 uM after 48 hrs by AnnexinV-FITC/propidium iodide staining-based flow cytometric analysis (reference value: 0.1%); format: functional
PC-3 [2] = assay: Antimigratory activity in human PC3 cells assessed as increase in E-cadherin at 0.5 to 2 uM after 48 hrs by Western blot analysis; format: functional, cell-based
In short: (§1)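 PC-3 cells treated 48 h with compound at several concentrations, lysed in NP-40/SDS/deoxycholate buffer with PMSF. Equal lysate amounts resolved by SDS-PAGE, transferred to nitrocellulose, blocked in 5% milk 2 h, primary antibody overnight at 4 °C, HRP secondary, ECL detection; GAPDH as loading control.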

PC-3 [3] = assay: Antiproliferative activity against human PC3 cells after 72 hrs by MTT assay; format: functional, cell-based; settings: PC-3, 72 h
In short: (§2)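 Exponentially growing cells, 4×10^3/well, attached 24 h, then medium replaced with fresh medium holding graded compound concentrations for 72 h. MTT (5 mg/mL stock) added for 4 h, formazan dissolved in DMSO, absorbance at 570 nm; IC50 calculated from dose-response data.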

PC-3 [4] = assay: Induction of apoptosis in human PC3 cells assessed as viable cells at 1 uM after 48 hrs by AnnexinV-FITC/propidium iodide staining-based flow cytometric analysis (reference value: 99.1%); format: functional; settings: PC-3, 48 h, read-out: Activity
PC-3 [5] = assay: Induction of apoptosis in human PC3 cells assessed as formation of apoptotic bodies at 0.5 to 2 uM after 48 hrs by Hoechst 33258 staining-based fluorescence microscopic analysis; format: functional, cell-based
In short: (§3)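 PC-3 cells, 3×10^5/well, grown 48 h, then treated with compound at varying concentrations 48 h. Methanol-fixed ~20 min, stained with 5 ug/mL Hoechst-33258 in PBS with 0.5% Triton X-100 in dark ≥30 min; nuclear condensation/fragmentation scored by UV fluorescence microscopy.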

PC-3 [6] = assay: Induction of apoptosis in human PC3 cells assessed as increase in caspase-3 activation after 48 hrs by Western blot analysis; format: functional, cell-based; in short: as §1
PC-3 [7] = assay: Anti-invasive activity in human PC3 cells after 48 hrs by matrigel-coated transwell assay; format: functional, cell-based
PC-3 [8] = assay: Induction of apoptosis in human PC3 cells assessed as early apoptotic cells at 1 uM after 48 hrs by AnnexinV-FITC/propidium iodide staining-based flow cytometric analysis (reference value: 0.3%); format: functional
PC-3 [9] = assay: Induction of apoptosis in human PC3 cells assessed as early apoptotic cells at 0.5 uM after 48 hrs by AnnexinV-FITC/propidium iodide staining-based flow cytometric analysis (reference value: 0.3%); format: functional
PC-3 [10] = assay: Cell cycle arrest in human PC3 cells assessed as accumulation of cells at G2 phase at 2 uM after 48 hrs by RNase/propidium iodide staining-based flow cytometric analysis (reference value: 7.17%); format: functional
PC-3 [11] = assay: Induction of apoptosis in human PC3 cells assessed as early apoptotic cells at 2 uM after 48 hrs by AnnexinV-FITC/propidium iodide staining-based flow cytometric analysis (reference value: 0.3%); format: functional
PC-3 [12] = assay: Induction of apoptosis in human PC3 cells assessed as necrotic cells at 2 uM after 48 hrs by AnnexinV-FITC/propidium iodide staining-based flow cytometric analysis (reference value: 0.5%); format: functional
PC-3 [13] = assay: Cell cycle arrest in human PC3 cells assessed as accumulation of cells at G2 phase at 0.5 uM after 48 hrs by RNase/propidium iodide staining-based flow cytometric analysis (reference value: 7.17%); format: functional
PC-3 [14] = assay: Induction of apoptosis in human PC3 cells assessed as necrotic cells at 1 uM after 48 hrs by AnnexinV-FITC/propidium iodide staining-based flow cytometric analysis (reference value: 0.5%); format: functional
PC-3 [15] = assay: Induction of apoptosis in human PC3 cells assessed as increase in cleaved PARP after 48 hrs by Western blot analysis; format: functional, cell-based; in short: as §1
PC-3 [16] = assay: Induction of apoptosis in human PC3 cells assessed as late apoptotic cells at 0.5 uM after 48 hrs by AnnexinV-FITC/propidium iodide staining-based flow cytometric analysis (reference value: 0.1%); format: functional
PC-3 [17] = assay: Cell cycle arrest in human PC3 cells assessed as accumulation of cells at S phase at 2 uM after 48 hrs by RNase/propidium iodide staining-based flow cytometric analysis (reference value: 30.89%); format: functional
PC-3 [18] = assay: Antimigratory activity in human PC3 cells after 48 hrs by wound-healing assay; format: functional, cell-based
In short: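 PC-3 cells seeded at 3×10^5/well, grown to 80–90% confluence, monolayer scratched with pipette tip, washed, then exposed to compound (0, 0.5, 1.0, 2.0 μM) for 48 h. Wound photographed by inverted microscopy. At least three experiments.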

PC-3 [19] = assay: Induction of apoptosis in human PC3 cells assessed as chromatin shrinkage at 0.5 to 2 uM after 48 hrs by Hoechst 33258 staining-based fluorescence microscopic analysis; format: functional, cell-based; in short: as §3
PC-3 [20] = assay: Cell cycle arrest in human PC3 cells assessed as accumulation of cells at G2 phase at 1 uM after 48 hrs by RNase/propidium iodide staining-based flow cytometric analysis (reference value: 7.17%); format: functional
PC-3 [21] = assay: Induction of apoptosis in human PC3 cells assessed as increase in caspase-9 activation after 48 hrs by Western blot analysis; format: functional, cell-based; in short: as §1
ECa-109 cell line = assay: Antiproliferative activity against human EC109 cells after 72 hrs by MTT assay; format: functional, cell-based; settings: ECa-109, 72 h; in short: as §2
PC-3 [22] = assay: Antimigratory activity in human PC3 cells after 24 hrs by transwell assay
PC-3 [23] = assay: Induction of apoptosis in human PC3 cells assessed as necrotic cells at 0.5 uM after 48 hrs by AnnexinV-FITC/propidium iodide staining-based flow cytometric analysis (reference value: 0.5%); format: functional
MGC-803 = assay: Antiproliferative activity against human MGC803 cells after 72 hrs by MTT assay; format: functional, cell-based; settings: MGC-803, 72 h; in short: as §2
PC-3 [24] = assay: Inhibition of colony formation in human PC3 cells at 0.5 to 2 uM after 7 days by crystal violet staining-based assay; format: functional, cell-based
In short: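 About 2000 PC-3 cells/well seeded, after 24 h medium replaced with compound-containing medium for 7 days. Colonies PBS-washed, fixed in 4% paraformaldehyde 30 min, crystal violet stained 30 min, destained with PBS before evaluation. Repeated three times.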

LNCaP = assay: Antiproliferative activity against human LNCAP cells after 72 hrs by MTT assay; format: functional, cell-based; in short: as §2
GES1 = assay: Antiproliferative activity against human GES-1 cells after 72 hrs by MTT assay; format: cell-based; settings: GES1, 72 h; in short: as §2
PC-3 [25] = assay: Cell cycle arrest in human PC3 cells assessed as accumulation of cells at S phase at 1 uM after 48 hrs by RNase/propidium iodide staining-based flow cytometric analysis (reference value: 30.89%); format: functional
PC-3 [26] = assay: Induction of apoptosis in human PC3 cells assessed as late apoptotic cells at 1 uM after 48 hrs by AnnexinV-FITC/propidium iodide staining-based flow cytometric analysis (reference value: 0.1%); format: functional
PC-3 [27] = assay: Cell cycle arrest in human PC3 cells assessed as accumulation of cells at G1 phase at 2 uM after 48 hrs by RNase/propidium iodide staining-based flow cytometric analysis (reference value: 61.95%); format: functional
PC-3 [28] = assay: Cell cycle arrest in human PC3 cells assessed as accumulation of cells at G1 phase at 1 uM after 48 hrs by RNase/propidium iodide staining-based flow cytometric analysis (reference value: 61.95%); format: functional
PC-3 [29] = assay: Cell cycle arrest in human PC3 cells assessed as accumulation of cells at G1 phase at 0.5 uM after 48 hrs by RNase/propidium iodide staining-based flow cytometric analysis (reference value: 61.95%); format: functional
PC-3 [30] = assay: Cell cycle arrest in human PC3 cells assessed as accumulation of cells at S phase at 0.5 uM after 48 hrs by RNase/propidium iodide staining-based flow cytometric analysis (reference value: 30.89%); format: functional
PC-3 [31] = assay: Induction of apoptosis in human PC3 cells assessed as viable cells at 2 uM after 48 hrs by AnnexinV-FITC/propidium iodide staining-based flow cytometric analysis (reference value: 99.1%); format: functional; settings: PC-3, 48 h, read-out: Activity
PC-3 [32] = assay: Induction of apoptosis in human PC3 cells assessed as viable cells at 0.5 uM after 48 hrs by AnnexinV-FITC/propidium iodide staining-based flow cytometric analysis (reference value: 99.1%); format: functional; settings: PC-3, 48 h, read-out: Activity
PC-3 [33] = assay: Antimigratory activity in human PC3 cells assessed as decrease in N-Cadherin at 0.5 to 2 uM after 48 hrs by Western blot analysis; format: functional, cell-based; in short: as §1
PC-3 [34] = assay: Induction of apoptosis in human PC3 cells assessed as cell rounding at 0.5 to 2 uM after 48 hrs by Hoechst 33258 staining-based fluorescence microscopic analysis; format: functional; in short: as §3
PC-3 [35] = assay: Induction of apoptosis in human PC3 cells after 48 hrs by AnnexinV-FITC/propidium iodide staining-based flow cytometric analysis; format: functional, cell-based
PC-3 [36] = assay: Antimigratory activity in human PC3 cells assessed as decrease in vimentin at 0.5 to 2 uM after 48 hrs by Western blot analysis; format: functional, cell-based; in short: as §1
PC-3 [37] = assay: Antimigratory activity in human PC3 cells assessed as increase in occludin at 0.5 to 2 uM after 48 hrs by Western blot analysis; format: functional, cell-based; in short: as §1

With `CCOc1cc(-c2cccnc2)cc([C@H]2CC[C@H]3[C@@H]4CC=C5C[C@@H](O)CC[C@]5(C)[C@H]4CC[C@]23C)n1` the Activity (PC-3 [1]) was 14.9%, the Activity (PC-3 [2]) was “Active” and the IC50 (PC-3 [3]) was 1550 nM. For the same molecule, the viability at 1 µM (PC-3 [4]) was 76.7%, the Activity (PC-3 [5]) was “Active” and the Activity (PC-3 [6]) was “Dose-dependent effect”. For the same molecule, the Activity (PC-3 [7]) was “Dose-dependent effect”, the Activity (PC-3 [8]) was 9.1% and the Activity (PC-3 [9]) was 10.7%. For the same molecule, the Activity (PC-3 [10]) was 10.87%, the Activity (PC-3 [11]) was 7.3% and the Activity (PC-3 [12]) was 4.6%. The Activity (PC-3 [13]) was 10.92%, the Activity (PC-3 [14]) was 2.5% and the Activity (PC-3 [15]) was “Dose-dependent effect”. For the same molecule, the Activity (PC-3 [16]) was 2.6%, the Activity (PC-3 [17]) was 35.77% and the Activity (PC-3 [18]) was “Dose-dependent effect”. The Activity (PC-3 [19]) was “Active”, the Activity (PC-3 [20]) was 11.09% and the Activity (PC-3 [21]) was “Dose-dependent effect”. The IC50 (ECa-109 cell line) was 5.32 µM, the Activity (PC-3 [22]) was “Dose-dependent effect” and the Activity (PC-3 [23]) was 0.5%. For the same molecule, the IC50 (MGC-803) was 2750 nM, the inhibition (PC-3 [24]) was “Active” and the IC50 (LNCaP) was 8.48 µM. It also gave an IC50 (GES1) of 7.76 µM, an Activity (PC-3 [25]) of 33.48% and an Activity (PC-3 [26]) of 11.7%. It also gave an Activity (PC-3 [27]) of 53.36%, an Activity (PC-3 [28]) of 55.44% and an Activity (PC-3 [29]) of 55.52%. The Activity (PC-3 [30]) was 33.56%, the viability at 2 µM (PC-3 [31]) was 73.3% and the viability at 0.5 µM (PC-3 [32]) was 86.2%. For the same molecule, the Activity (PC-3 [33]) was “Active”, the Activity (PC-3 [34]) was “Active” and the Activity (PC-3 [35]) was “Dose-dependent effect”. The Activity (PC-3 [36]) was “Active” and the Activity (PC-3 [37]) was “Active”.
